Calls of active or inactive are those of the source.
Assays:
[1] = tested on: OVCAR-4; experiment: Cytotoxicity against human OVCAR4 cells by sulforhodamine B assay; assay type: functional
In short: (§1)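 NCI Developmental Therapeutics Program 60-cell-line human tumor panel screen, run at NCI. A single-concentration pre-screen was followed by a five-concentration dose-response in 10-fold steps. GI50 is the concentration that reduces growth of treated cells to half that of untreated control cells. TGI is the concentration that completely halts growth.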

[2] = tested on: OVCAR-8; experiment: Cytotoxicity against human OVCAR8 cells by sulforhodamine B assay; assay type: functional
In short: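 NCI Developmental Therapeutics Program 60-cell-line human tumor panel, standard procedure. Single-concentration prescreen first; active compounds then tested at five concentrations. GI50 is the concentration reducing growth of treated cells to half that of untreated controls.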

[3] = tested on: MCF7; experiment: Cytotoxicity against human MCF7 cells by sulforhodamine B assay; assay type: functional
[4] = tested on: M14; experiment: Cytotoxicity against human M14 cells assessed as cell growth at 8 nM by sulforhodamine B assay relative to control; assay type: functional; details: read-out: Activity
[5] = tested on: NCI-H322M; experiment: Cytotoxicity against human NCI-H322M cells assessed as cell growth at 8 nM by sulforhodamine B assay relative to control; assay type: functional; details: read-out: Activity
[6] = tested on: Escherichia coli; experiment: Antimicrobial activity against Escherichia coli ATCC 35218 by CLSI method; assay type: functional, organism-based
[7] = tested on: T47D; experiment: Cytotoxicity against human T47D cells by sulforhodamine B assay; assay type: functional; in short: as §1
[8] = tested on: HOP-62; experiment: Cytotoxicity against human HOP62 cells assessed as cell growth at 8 nM by sulforhodamine B assay relative to control; assay type: functional; details: read-out: Activity
[9] = tested on: MOLT-4; experiment: Cytotoxicity against human MOLT4 cells assessed as cell growth at 8 nM by sulforhodamine B assay relative to control; assay type: functional; details: read-out: Activity
[10] = tested on: ACHN; experiment: Cytotoxicity against human ACHN cells assessed as cell growth at 8 nM by sulforhodamine B assay relative to control; assay type: functional; details: read-out: Activity
In short: (§2)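 Run at NCI in the DTP 60-cell-line human tumor panel by standard procedure. Compounds were first screened at a single concentration, then tested at five tenfold-spaced concentrations. GI50 is the concentration reducing treated-cell growth to half that of untreated controls; TGI is the concentration completely halting growth.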

[11] = tested on: NCI/ADR-RES; experiment: Cytotoxicity against human NCI/ADR-RES cells assessed as cell growth at 8 nM by sulforhodamine B assay relative to control; assay type: functional; details: read-out: Activity
[12] = tested on: HCT-116; experiment: Cytotoxicity against human HCT116 cells assessed as cell growth at 80 nM by sulforhodamine B assay relative to control; assay type: functional; details: read-out: Activity
[13] = tested on: SF-268; experiment: Cytotoxicity against human SF268 cells assessed as cell growth at 80 nM by sulforhodamine B assay relative to control; assay type: functional; details: read-out: Activity
[14] = tested on: OVCAR-4; experiment: Cytotoxicity against human OVCAR4 cells assessed as cell growth at 80 nM by sulforhodamine B assay relative to control; assay type: functional; details: read-out: Activity
[15] = tested on: ACHN; experiment: Cytotoxicity against human ACHN cells assessed as cell growth at 80 nM by sulforhodamine B assay relative to control; assay type: functional; details: read-out: Activity; in short: as §2
[16] = tested on: RXF 393; experiment: Cytotoxicity against human RXF393 cells assessed as cell growth at 80 nM by sulforhodamine B assay relative to control; assay type: functional; details: read-out: Activity
[17] = tested on: Hs-578T; experiment: Cytotoxicity against human Hs578T cells assessed as cell growth at 80 nM by sulforhodamine B assay relative to control; assay type: functional; details: read-out: Activity
[18] = tested on: HL-60(TB); experiment: Cytotoxicity against human HL-60(TB) cells assessed as cell growth at 800 nM by sulforhodamine B assay relative to control; assay type: functional; details: read-out: Activity
[19] = tested on: EKVX; experiment: Cytotoxicity against human EKVX cells assessed as cell growth at 800 nM by sulforhodamine B assay relative to control; assay type: functional; details: read-out: Activity
[20] = tested on: HOP-92; experiment: Cytotoxicity against human HOP92 cells assessed as cell growth at 800 nM by sulforhodamine B assay relative to control; assay type: functional; details: read-out: Activity
[21] = tested on: RPMI-8226; experiment: Cytotoxicity against human RPMI8226 cells assessed as cell growth at 8 uM by sulforhodamine B assay relative to control; assay type: functional; details: read-out: Activity
[22] = tested on: COLO 205; experiment: Cytotoxicity against human COLO205 cells assessed as cell growth at 8 uM by sulforhodamine B assay relative to control; assay type: functional; details: read-out: Activity; in short: as §2
[23] = tested on: TK-10; experiment: Cytotoxicity against human TK10 cells assessed as cell growth at 8 uM by sulforhodamine B assay relative to control; assay type: functional; details: read-out: Activity
[24] = tested on: T47D; experiment: Cytotoxicity against human T47D cells assessed as cell growth at 8 uM by sulforhodamine B assay relative to control; assay type: functional; details: read-out: Activity
[25] = tested on: MOLT-4; experiment: Cytotoxicity against human MOLT4 cells assessed as cell growth at 80 uM by sulforhodamine B assay relative to control; assay type: functional; details: read-out: Activity
[26] = tested on: A549; experiment: Cytotoxicity against human A549 cells assessed as cell growth at 80 uM by sulforhodamine B assay relative to control; assay type: functional; details: read-out: Activity; in short: as §2
[27] = tested on: HOP-62; experiment: Cytotoxicity against human HOP62 cells assessed as cell growth at 80 uM by sulforhodamine B assay relative to control; assay type: functional; details: read-out: Activity
[28] = tested on: NCI-H23; experiment: Cytotoxicity against human NCI-H23 cells assessed as cell growth at 80 uM by sulforhodamine B assay relative to control; assay type: functional; details: read-out: Activity
[29] = tested on: NCI-H522; experiment: Cytotoxicity against human NCI-H522 cells assessed as cell growth at 80 uM by sulforhodamine B assay relative to control; assay type: functional; details: read-out: Activity
[30] = tested on: HCC 2998; experiment: Cytotoxicity against human HCC2998 cells assessed as cell growth at 80 uM by sulforhodamine B assay relative to control; assay type: functional; details: read-out: Activity
[31] = tested on: HT-29; experiment: Cytotoxicity against human HT-29 cells assessed as cell growth at 80 uM by sulforhodamine B assay relative to control; assay type: functional; details: read-out: Activity
[32] = tested on: SK-MEL-2; experiment: Cytotoxicity against human SK-MEL-2 cells assessed as cell growth at 80 uM by sulforhodamine B assay relative to control; assay type: functional; details: read-out: Activity
[33] = tested on: UACC-257; experiment: Cytotoxicity against human UACC257 cells assessed as cell growth at 80 uM by sulforhodamine B assay relative to control; assay type: functional; details: read-out: Activity
[34] = tested on: A549; experiment: Cytotoxicity against human A549 cells by sulforhodamine B assay; assay type: functional; in short: as §2
[35] = tested on: HOP-92; experiment: Cytotoxicity against human HOP92 cells by sulforhodamine B assay; assay type: functional
In short: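 Run by the NCI Developmental Therapeutics Program on its 60-line human tumour cell panel using the standard procedure. Compounds went through a single-concentration prescreen first, and those active by NCI criteria went on to a five-concentration growth-inhibition test. GI50 is the concentration that cuts growth of treated cells to half that of untreated control cells.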

[36] = tested on: NCI-H322M; experiment: Cytotoxicity against human NCI-H322M cells by sulforhodamine B assay; assay type: functional; in short: as §1
[37] = tested on: NCI-H522; experiment: Cytotoxicity against human NCI-H522 cells by sulforhodamine B assay; assay type: functional; in short: as §1
[38] = tested on: SF-295; experiment: Cytotoxicity against human SF295 cells by sulforhodamine B assay; assay type: functional; in short: as §1
[39] = tested on: SNB-75; experiment: Cytotoxicity against human SNB75 cells by sulforhodamine B assay; assay type: functional; in short: as §1

C/C=C1\NC(=O)[C@H](Cc2ccccc2)NC(=O)[C@@H](C(C)C)NC(=O)[C@@H]([C@@H](C)CC)NC(=O)[C@H](NC(=O)[C@H](NC(=O)[C@H](CCCNCc2ccc(F)c(C)c2)NC(=O)[C@H]2CCCN2C(=O)[C@H](NC(=O)[C@@H](NC(=O)[C@@H](NC(=O)[C@H](NC(=O)CCCC(C)C)C(C)C)[C@@H](C)O)C(C)C)C(C)C)[C@@H](C)CC)[C@@H](C)OC(=O)[C@H](C(C)C)NC1=O
GI50 [1]: 269 nM | TGI ([1]; read-out: pTGI (converted)): 955 nM | GI50 [2]: 1860 nM | LC50 [2]: 75900 nM | GI50 [3]: 1260 nM | growth at 0.008 µM [4]: 105% | growth at 0.008 µM [5]: 105% | Activity [6]: inactive | GI50 ([7]; read-out: GI50): 144 nM | TGI ([7]; read-out: TGI): 327 nM | GI50 ([7]; read-out: pGI50 (converted)): 145 nM | TGI ([7]; read-out: pTGI (converted)): 331 nM | growth at 0.008 µM [8]: 101% | growth at 0.008 µM [9]: 103% | growth at 0.008 µM [10]: 100% | growth at 0.008 µM [11]: 105% | growth at 0.08 µM [12]: 96% | growth at 0.08 µM [13]: 99% | growth at 0.08 µM [14]: 104% | growth at 0.08 µM [15]: 100% | growth at 0.08 µM [16]: 106% | growth at 0.08 µM [17]: 97% | growth at 0.8 µM [18]: 106% | growth at 0.8 µM [19]: 50% | growth at 0.8 µM [20]: 92% | growth at 8 µM [21]: -64% | growth at 8 µM [22]: -76% | growth at 8 µM [23]: -71% | growth at 8 µM [24]: -61% | growth at 80 µM [25]: 9% | growth at 80 µM [26]: 1% | growth at 80 µM [27]: -85% | growth at 80 µM [28]: -82% | growth at 80 µM [29]: -2% | growth at 80 µM [30]: -88% | growth at 80 µM [31]: 21% | growth at 80 µM [32]: -21% | growth at 80 µM [33]: -70% | GI50 ([34]; read-out: GI50): 167 nM | GI50 ([34]; read-out: pGI50 (converted)): 166 nM | GI50 [35]: 1410 nM | LC50 [35]: 6170 nM | TGI ([35]; read-out: pTGI (converted)): 2950 nM | LC50 [36]: 457 nM | GI50 ([36]; read-out: GI50): 131 nM | TGI ([36]; read-out: TGI): 244 nM | GI50 ([36]; read-out: pGI50 (converted)): 132 nM | TGI ([36]; read-out: pTGI (converted)): 245 nM | GI50 [37]: 2570 nM | LC50 [37]: > 75900 nM | TGI ([37]; read-out: pTGI (converted)): 35500 nM | GI50 [38]: 1260 nM | TGI ([38]; read-out: pTGI (converted)): 2400 nM | GI50 ([39]; read-out: GI50): 370 nM | TGI ([39]; read-out: TGI): 1250 nM | GI50 ([39]; read-out: pGI50 (converted)): 372 nM | TGI ([39]; read-out: pTGI (converted)): 1260 nM

Source: ChEMBL document CHEMBL1921722, “In vitro and in vivo evaluation of select kahalalide F analogs with antitumor and antifungal activities” (Bioorg Med Chem, 2011)
